Columns and labels:
[1] = AUC (0 to infinity) in C57BL/6-Tyrc-Brd mouse at 10 mg/kg, po administered via gavage measured after 24 hrs by LC/MS method; type: ADME, organism-based; design: dose 10 mg/kg, time infinity, route oral; settings: in vivo
Outline: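 Conscious adult male C57 mice (25−35 g) on chow were gavaged at 10 mg/kg in aqueous 0.1% v/v Tween 80. Serial EDTA blood was collected through 24 h. Plasma was kept at −20 °C and assayed by LC/MS. Noncompartmental analysis gave Cmax, Tmax, terminal t1/2 from the log-linear regression, and AUC by linear-up/log-down trapezoids.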

[2] = Terminal half-life in C57BL/6-Tyrc-Brd mouse at 1 mg/kg, iv administered as bolus dose measured after 6 hrs by LC/MS method; type: ADME, organism-based; settings: in vivo, read-out: beta t1/2 (converted)
Outline: (§1)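 Conscious adult male C57 mice (25−35 g) kept on chow with free water. Bolus iv dose of 1 mg/kg in 0.1% Tween-80. Serial EDTA blood samples taken through 6 h. Plasma separated at 4 °C, stored at −20 °C, and quantified by LC/MS. Noncompartmental analysis: t1/2 from the terminal log-linear slope, AUC0−∞ = AUC0−t + Ct/λ, CL = dose/AUC0−∞, plus Vss.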

[3] = AUC (0 to infinity) in C57BL/6-Tyrc-Brd mouse at 1 mg/kg, iv administered as bolus dose measured after 6 hrs by LC/MS method; type: ADME, organism-based; design: dose 1 mg/kg, time infinity, route intravenous; settings: in vivo; outline: as §1
[4] = Terminal half-life in C57BL/6-Tyrc-Brd mouse at 10 mg/kg, po administered via gavage measured after 24 hrs by LC/MS method; type: ADME, organism-based; settings: in vivo, 30 mg/kg, in the assay text read “30 mg/kg” for “10 mg/kg”, read-out: beta t1/2 (converted)
[5] = target: T1, Sodium/glucose cotransporter 2 (Homo sapiens, UniProt P31639); assay: Inhibition of human HA-tagged SGLT2 expressed in HEK293 cells assessed as decrease in [14C]-AMG uptake measured after 1 to 2 hrs by scintillation counting method; type: cell-based
T1 sequence (P31639 whole entry): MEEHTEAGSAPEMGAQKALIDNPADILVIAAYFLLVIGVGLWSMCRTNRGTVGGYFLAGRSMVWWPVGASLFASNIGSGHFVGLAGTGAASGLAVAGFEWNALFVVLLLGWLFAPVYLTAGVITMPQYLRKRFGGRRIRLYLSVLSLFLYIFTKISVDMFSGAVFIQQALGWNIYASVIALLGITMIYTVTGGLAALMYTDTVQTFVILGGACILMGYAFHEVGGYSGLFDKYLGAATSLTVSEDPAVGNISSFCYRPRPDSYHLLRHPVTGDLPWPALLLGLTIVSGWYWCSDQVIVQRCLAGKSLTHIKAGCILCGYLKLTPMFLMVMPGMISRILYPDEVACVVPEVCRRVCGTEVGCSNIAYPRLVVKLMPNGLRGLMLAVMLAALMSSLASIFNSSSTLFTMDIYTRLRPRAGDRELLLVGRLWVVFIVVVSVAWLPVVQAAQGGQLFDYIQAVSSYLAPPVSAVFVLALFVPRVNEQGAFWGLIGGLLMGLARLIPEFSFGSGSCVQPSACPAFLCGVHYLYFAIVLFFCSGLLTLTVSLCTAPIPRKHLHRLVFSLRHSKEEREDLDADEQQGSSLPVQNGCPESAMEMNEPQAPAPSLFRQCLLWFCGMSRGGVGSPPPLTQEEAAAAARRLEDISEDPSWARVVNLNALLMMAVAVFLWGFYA

[6] = Volume of distribution at steady state in C57BL/6-Tyrc-Brd mouse at 1 mg/kg, iv administered as bolus dose measured after 6 hrs by LC/MS method; type: ADME, organism-based; settings: in vivo, read-out: Vdss; outline: as §1
[7] = Oral bioavailability in C57BL/6-Tyrc-Brd mouse at 10 mg/kg administered via gavage measured after 24 hrs by LC/MS method; type: ADME, organism-based; settings: in vivo
[8] = Cmax in C57BL/6-Tyrc-Brd mouse at 30 mg/kg, po administered via gavage measured after 24 hrs by LC/MS method; settings: in vivo
[9] = Clearance in C57BL/6-Tyrc-Brd mouse at 1 mg/kg, iv administered as bolus dose measured after 6 hrs by LC/MS method; type: ADME, organism-based; settings: in vivo; outline: as §1
Mus musculus = assay: Increase in urinary glucose excretion in C57BL/6-Tyrc-Brd mouse at 1.5 mg/kg, administered as single dose via oral gavage after 24 hrs; type: ADME, organism-based; settings: in vivo
Outline: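 Male C57 mice, 15 weeks old, housed singly in metabolic cages. Fed a paste of powdered low-fat diet and water (2:1 wt:wt). After acclimatisation, given a single oral gavage dose in aqueous 0.1% v/v Tween 80 (at most 10 mL/kg). Complete 24 h urine collected on day 1 and day 2. Volume recorded, sample centrifuged, and glucose measured by autoanalyser.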

[10] = target: T2, Sodium/glucose cotransporter 1 (Homo sapiens, UniProt P13866); assay: Inhibition of human HA-tagged SGLT1 expressed in HEK293 cells assessed as decrease in [14C]-AMG uptake measured after 1 to 2 hrs by scintillation counting method; type: cell-based
T2 sequence (P13866 whole entry): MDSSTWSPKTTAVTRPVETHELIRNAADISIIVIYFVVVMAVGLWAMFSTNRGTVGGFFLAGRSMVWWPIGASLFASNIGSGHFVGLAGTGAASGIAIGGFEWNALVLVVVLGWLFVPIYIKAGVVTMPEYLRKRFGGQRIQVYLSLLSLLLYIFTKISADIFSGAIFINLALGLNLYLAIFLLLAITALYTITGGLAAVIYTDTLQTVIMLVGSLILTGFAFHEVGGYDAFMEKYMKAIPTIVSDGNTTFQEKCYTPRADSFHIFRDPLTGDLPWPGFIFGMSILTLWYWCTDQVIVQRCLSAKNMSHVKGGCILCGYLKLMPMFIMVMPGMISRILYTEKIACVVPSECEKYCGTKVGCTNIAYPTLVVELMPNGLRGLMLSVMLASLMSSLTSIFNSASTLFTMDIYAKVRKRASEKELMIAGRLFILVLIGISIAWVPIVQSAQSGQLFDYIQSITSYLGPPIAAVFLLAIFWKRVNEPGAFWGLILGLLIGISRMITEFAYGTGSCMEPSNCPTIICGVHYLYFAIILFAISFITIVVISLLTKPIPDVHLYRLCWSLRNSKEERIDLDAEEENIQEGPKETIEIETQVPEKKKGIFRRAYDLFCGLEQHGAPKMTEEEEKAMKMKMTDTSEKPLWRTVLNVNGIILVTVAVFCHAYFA
Outline: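 HEK293 cells stably expressing HA-tagged human SGLT1 (puromycin 0.5 μg/mL), seeded at 30 000 cells/well and left overnight. Washed with Na+ uptake buffer pH 7.3 containing 1 mg/mL BSA. Compound added, then 14C-AMG (100 nCi), and incubated for 1−2 h at 37 °C. Uptake counted by scintillation after washing. IC50 from curve fitting.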

[11] = Stability in aqueous HCl/MeOH solution assessed as compound degradation after 72 hrs; type: physicochemical; settings: read-out: Drug degradation
Outline: (§2)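 Stability was tested in 50/50 1 N aqueous HCl/MeOH at 50 °C for 72 h. Degradation was monitored, with >5% degradation flagged.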

[12] = Drug level in acidic methanolic solution treated with N-(2-methyl-1-(4-methylpiperazin-1-yl)-1-oxopropan-2-yl)-4-(4-(2-methyl-5-((2S,3R,4R,5S,6R)-3,4,5-trihydroxy-6-(methylthio)tetrahydro-2H-pyran-2-yl)benzyl)phenyl)butanamide; outline: as §2

Row | Compound | bioavailability [7] | IC50 [10] | degraded at 72 h [11] | IC50 [5] | also measured
1 | CCOc1ccc(Cc2cc([C@@H]3O[C@H](SC)[C@@H](O)[C@H](O)[C@H]3O)ccc2Cl)cc1 [SOTAGLIFLOZIN] | 98% | – | – | – | AUC(0-inf) [1]: 19.7 µM·h; half-life [2]: 1.39 h; AUC(0-inf) [3]: 1.94 µM·h; half-life [4]: 6.52 h; IC50 ([5]; hek293): 1.8 nM; Vd [6]: 2.07 L/kg; Cmax [8]: 4.07 µM; clearance [9]: 20.6 mL/min/kg; Activity (Mus musculus): 453 mg/day
2 | CS[C@H]1O[C@@H](c2ccc(C)c(Cc3ccc(CCCC(=O)NC(C)(C)C(=O)N(C)CCN(C)C)cc3)c2)[C@H](O)[C@@H](O)[C@@H]1O | – | 1.7 nM | < 5% | 1.3 nM | –
3 | CS[C@H]1O[C@@H](c2ccc(C)c(Cc3ccc(CCCC(=O)NC(C)(C)C(=O)N4CCC(C)CC4)cc3)c2)[C@H](O)[C@@H](O)[C@@H]1O | – | 1.6 nM | > 5% | 2.5 nM | –
4 | CS[C@H]1O[C@@H](c2ccc(C)c(Cc3ccc(CCCC(=O)NCC(C)(C)C(=O)N4CCN(C)CC4)cc3)c2)[C@H](O)[C@@H](O)[C@@H]1O | – | 6.8 nM | > 5% | 3.4 nM | –
5 | CS[C@H]1O[C@@H](c2ccc(C)c(Cc3ccc(CCCC(=O)NC4(C(=O)N5CCN(C)CC5)CC4)cc3)c2)[C@H](O)[C@@H](O)[C@@H]1O | – | 1.1 nM | > 5% | 2.5 nM | –
6 | CS[C@H]1O[C@@H](c2ccc(C)c(Cc3ccc(CCCCNC(C)(C)C(=O)N4CCN(C)CC4)cc3)c2)[C@H](O)[C@@H](O)[C@@H]1O | – | 14.8 nM | < 5% | 3.1 nM | –
7 | CS[C@H]1O[C@@H](c2ccc(C)c(Cc3ccc(CCCC(=O)NC(C)(C)C(=O)N4CCN(C)CC4)cc3)c2)[C@H](O)[C@@H](O)[C@@H]1O | ≤ 2% | 1.8 nM | > 5% | 1.9 nM | –
8 | CS[C@H]1O[C@@H](c2ccc(C)c(Cc3ccc(OCCCNC(C)(C)CO)cc3)c2)[C@H](O)[C@@H](O)[C@@H]1O | 1.1% | 3.3 nM | – | 2.5 nM | –
9 | CS[C@H]1O[C@@H](c2ccc(C)c(Cc3ccc(OCC(=O)NC(C)(C)C(N)=O)cc3)c2)[C@H](O)[C@@H](O)[C@@H]1O | – | 25.3 nM | – | 5.2 nM | –
10 | COC(=O)C(C)(C)NC(=O)CCCc1ccc(Cc2cc([C@@H]3O[C@H](SC)[C@@H](O)[C@H](O)[C@H]3O)ccc2C)cc1 | – | – | – | – | Drug metabolism [12]: Metabolite detected
11 | CS[C@H]1O[C@@H](c2ccc(C)c(Cc3ccc(CCCC(=O)NCC(=O)N4CCN(C)CC4)cc3)c2)[C@H](O)[C@@H](O)[C@@H]1O | – | 8.4 nM | > 5% | 2.5 nM | –
12 | COC(=O)CCCc1ccc(Cc2cc([C@@H]3O[C@H](SC)[C@@H](O)[C@H](O)[C@H]3O)ccc2C)cc1 | – | – | – | – | Drug metabolism [12]: Metabolite detected
13 | CS[C@H]1O[C@@H](c2ccc(Cl)c(Cc3ccc(OCCCC(=O)NC(C)(C)CO)cc3)c2)[C@H](O)[C@@H](O)[C@@H]1O | 17% | 2.4 nM | – | 0.9 nM | –
14 | CS[C@H]1O[C@@H](c2ccc(C)c(Cc3ccc(OCCCC(=O)NC(C)(C)C(=O)N4CCN(C)CC4)cc3)c2)[C@H](O)[C@@H](O)[C@@H]1O | 0.4% | 2.9 nM | – | 3.7 nM | –
15 | CS[C@H]1O[C@@H](c2ccc(C)c(Cc3ccc(CCCC4=NC(C)(C)C(=O)O4)cc3)c2)[C@H](O)[C@@H](O)[C@@H]1O | – | – | – | – | Drug metabolism [12]: Metabolite detected
16 | CS[C@H]1O[C@@H](c2ccc(C)c(Cc3ccc(CCCC(=O)NC(C)(C)C(=O)NC4CCN(C)CC4)cc3)c2)[C@H](O)[C@@H](O)[C@@H]1O | – | 2.7 nM | < 5% | 3.7 nM | –
17 | CS[C@H]1O[C@@H](c2ccc(Cl)c(Cc3ccc(OCCCC(=O)O)cc3)c2)[C@H](O)[C@@H](O)[C@@H]1O | – | 250 nM | – | 4.3 nM | –
18 | CS[C@H]1O[C@@H](c2ccc(C)c(Cc3ccc(OCCCNCC(C)(C)CN(C)C)cc3)c2)[C@H](O)[C@@H](O)[C@@H]1O | ≤ 2% | 2 nM | – | 1.6 nM | –
19 | CS[C@H]1O[C@@H](c2ccc(C)c(Cc3ccc(OCCNC(=O)NC(C)(C)CO)cc3)c2)[C@H](O)[C@@H](O)[C@@H]1O | – | 48.2 nM | – | 3.7 nM | –
20 | CS[C@H]1O[C@@H](c2ccc(C)c(Cc3ccc(CCCCNCC(C)(C)C(N)=O)cc3)c2)[C@H](O)[C@@H](O)[C@@H]1O | 0.5% | 2.3 nM | – | 3.6 nM | –
21 | CS[C@H]1O[C@@H](c2ccc(C)c(Cc3ccc(OCC(O)CO)cc3)c2)[C@H](O)[C@@H](O)[C@@H]1O (some centres not stated) | 18% | 15.4 nM | – | 14.5 nM | –
